Several values for one entry are separate records, joined by “and”; a condition that tells them apart may be missing. Equal entries are not always repeated.
Tests used:
[1] = Cytotoxic activity against human epidermoid carcinoma cells (KB); type: functional
Outline: (§1)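 Adherent monolayers seeded 24 h before treatment; 3-fold serial dilutions added; 72 h at 37 °C, humidified 5% CO2. Cells formol-fixed, methylene blue stained, washed, dye released with 0.1 M HCl, absorbance at 620 nm. Proliferation as % of acetogenin-free control; EC50 (50% growth inhibition) read from dose-response curves.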

[2] = system: Vero; experiment: Cytotoxic activity against african green monkey (Cercopithecus aethiops) kidney epithelial cells (VERO); type: functional, cell-based; conditions: Chlorocebus sabaeus; outline: as §1
[3] = system: L1210; experiment: Cytotoxic activity against mouse lymphocytic leukemia cells (L1210); type: functional, cell-based
Outline: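 L1210 in RPMI 1640 with 10% FBS, 2 mM L-glutamine, penicillin/streptomycin; doubling time about 13 h. Exponentially growing cells (1 × 10^4/well) exposed 72 h at 37 °C to drug dilutions prepared from DMSO solutions in medium. Coulter counter cell counts, triplicates, as % of triplicate controls; IC50 from residual cells vs concentration on semilog scale.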

[4] = system: L1210; experiment: Cell Cycle inhibition against mouse lymphocytic leukemia cells (L1210) at 10 uM; type: functional
Outline: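 L1210 cells cultured 24 h with compound, alongside a compound-free control flask; BrdU added after 15 min. Cells ethanol-permeabilized, stained with rat anti-BrdU then FITC goat secondary, counterstained with propidium iodide, analysed by flow cytometry. Percentage of cells in each cell-cycle phase calculated from histograms.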

| Compound | EC50 [1] | EC50 [2] | EC50 ([3]; Mus musculus, L1210) | inhibition at 10 µM [4] | EC50 ([3]; l1210) |
| --- | --- | --- | --- | --- | --- |
| CCCCCC[C@@H](CCC[C@H](OC(C)=O)[C@H]1CC[C@H]([C@H]2CC[C@H]([C@@H](CCCCCCCCCCCCC3=C[C@H](C)OC3=O)OC(C)=O)O2)O1)OC[C@H]1O[C@@H](OC(C)=O)[C@H](OC(C)=O)[C@@H](OC(C)=O)[C@@H]1OC(C)=O | 0.96 nM | 20 nM | 300 nM | – | – |
| CCCCCC[C@H](O)CCC[C@H](O)[C@H]1CC[C@H]([C@H]2CC[C@H]([C@@H](CCCCCCCCCCCCC3=C[C@H](C)OC3=O)OC[C@H]3O[C@H](OCc4ccccc4)[C@H](OCc4ccccc4)[C@@H](OCc4ccccc4)[C@@H]3OCc3ccccc3)O2)O1 | – | – | – | 65% | – |
| CCCCCC[C@H](O)CCC[C@H](O)[C@H]1CC[C@H]([C@H]2CC[C@H]([C@H](O)CCCCCCCCCCCCC3C[C@H](C)OC3=O)O2)O1 (some centres not stated) | 0.24 nM | 16 nM | < 0.25 nM | – | – |
| CCCCCC[C@H](O)CCC[C@H](OC[C@H]1O[C@@H](O)[C@H](O)[C@@H](O)[C@@H]1O)[C@H]1CC[C@H]([C@H]2CC[C@H]([C@@H](CCCCCCCCCCCCC3=C[C@H](C)OC3=O)OC[C@H]3O[C@@H](O)[C@H](O)[C@@H](O)[C@@H]3O)O2)O1 | 1050 nM | 1050 nM | 10000 nM | – | – |
| CCCCCC[C@H](O)CCC[C@H](O)[C@H]1CC[C@H]([C@H]2CC[C@H]([C@H](O)CCCCCCCCCCCCC3=C[C@H](C)OC3=O)O2)O1 [SQUAMOCIN] | 0.24 nM | 16 nM | < 0.25 nM | – | – |
| CC[C@]1(O)C[C@@H]2CN(CCc3c([nH]c4ccccc34)[C@@](C(=O)OC)(c3cc4c(cc3OC)N(C)[C@H]3[C@@](O)(C(=O)OC)[C@H](OC(C)=O)[C@]5(CC)C=CCN6CC[C@]43[C@@H]65)C2)C1 [VINBLASTINE] | 1.2 nM | < 3700 nM | – | – | – |
| CCCCCC[C@@H](CCC[C@H](OC(C)=O)[C@H]1CC[C@H]([C@H]2CC[C@H]([C@@H](CCCCCCCCCCCCC3=C[C@H](C)OC3=O)OC(C)=O)O2)O1)OC[C@H]1O[C@@H](O)[C@H](O)[C@@H](O)[C@@H]1O | 11 nM | 340 nM | 17 nM | – | – |
| CCCCCC[C@H](O)CCC[C@H](OC[C@H]1O[C@@H](OCc2ccccc2)[C@H](OCc2ccccc2)[C@@H](OCc2ccccc2)[C@@H]1OCc1ccccc1)[C@H]1CC[C@H]([C@H]2CC[C@H]([C@H](O)CCCCCCCCCCCCC3=C[C@H](C)OC3=O)O2)O1 | – | – | 50 nM | – | – |
| CCCCCC[C@H](O)CCC[C@H](OC[C@H]1O[C@@H](O)[C@H](O)[C@@H](O)[C@@H]1O)[C@H]1CC[C@H]([C@H]2CC[C@H]([C@H](O)CCCCCCCCCCCCC3C[C@H](C)OC3=O)O2)O1 (some centres not stated) | 9 nM | – | – | 54% | 10 nM and 80 nM |

From ChEMBL document CHEMBL1133019, “Synthesis, spectroscopy, and cytotoxicity of glycosylated acetogenin derivatives as promising molecules for cancer therapy” (J Med Chem, 2000)
